Measurements reported in ChEMBL document CHEMBL1131621, “Synthesis and activity of dipeptides, linked to targeting ligands, as specific NK cell enhancers” (1998).
The source made the active and inactive calls. The rule behind the calls is not given here.

Columns and labels:
[1] = In vitro Natural Killer cell activity (Activation of murine splenocyte NK cells by its ability to lyze YAC-1 target cells in chromium release assay) relative to interleukin 2 at 10E-4 to 10E-10 M conc; Range 41-60%; assay type: functional, Mus musculus
In short: (§1)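 Spleens from female C57BL/6 (H-2b) mice, 6–8 weeks old, homogenized in RPMI 1640 with 10% FCS and 2 mM L-glutamine. Mononuclear cells isolated on a Lympholyte M gradient (800g, 20 min), washed in PBS, viability checked by trypan blue. 5×10^5 splenocytes with compound incubated 4 h with 5×10^3 51Cr-labelled YAC-1 cells; % specific lysis from released chromium. Compounds tested at 10^-4–10^-12 M. Peak activity scored relative to IL 2 (100%) in 20% bands. Actives run 2–5 times, inactives once.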

[2] = In vitro Natural Killer cell activity (Activation of murine splenocyte NK cells by its ability to lyze YAC-1 target cells in chromium release assay) relative to interleukin 2 at 10E-4 to 10E-8 M conc; Range 21-40%; assay type: functional, Mus musculus; in short: as §1
[3] = In vitro Natural Killer cell activity (Activation of murine splenocyte NK cells by its ability to lyze YAC-1 target cells in chromium release assay) relative to interleukin 2 at 10E-6 to 10E-12 M conc; Range 21-40%; assay type: functional, Mus musculus; in short: as §1
[4] = In vitro Natural Killer cell activity (Activation of murine splenocyte NK cells by its ability to lyze YAC-1 target cells in chromium release assay) relative to interleukin 2 at 10E-4 to 10E-12 M conc.; assay type: functional, Mus musculus; in short: as §1
[5] = In vitro Natural Killer cell activity (Activation of murine splenocyte NK cells by its ability to lyze YAC-1 target cells in chromium release assay) relative to interleukin 2 at 10E-4 to 10E-12 M conc; Range 21-40%; assay type: functional, Mus musculus; in short: as §1
Mus musculus [6] = species on record: Mus musculus; assay: Peak or the range of peak activity relative to positive IL 2 control; Range 10e-8-10e-4; assay type: functional; in short: as §1
[7] = In vitro Natural Killer cell activity (Activation of murine splenocyte NK cells by its ability to lyze YAC-1 target cells in chromium release assay) relative to interleukin 2; Range 0-20%; assay type: functional, Mus musculus; in short: as §1
Mus musculus [8] = species on record: Mus musculus; assay: Peak or the range of peak activity relative to positive IL 2 control; Range 10e-12-10e-5; assay type: functional; in short: as §1
[9] = In vitro Natural Killer cell activity (Activation of murine splenocyte NK cells by its ability to lyze YAC-1 target cells in chromium release assay) relative to interleukin 2 at 10E-4 to 10E-12 M conc; Range 61-80%; assay type: functional, Mus musculus; in short: as §1
Mus musculus [10] = species on record: Mus musculus; assay: Peak or the range of peak activity relative to positive IL 2 control; Range 10e-12-10e-6; assay type: functional; in short: as §1
[11] = In vitro Natural Killer cell activity (Activation of murine splenocyte NK cells by its ability to lyze YAC-1 target cells in chromium release assay) relative to interleukin 2 at 10E-4 to 10E-12 M conc; Range […]; assay type: functional, Mus musculus; in short: as §1
[12] = In vitro Natural Killer cell activity (Activation of murine splenocyte NK cells by its ability to lyze YAC-1 target cells in chromium release assay) relative to interleukin 2 at 10E-4 to 10E-12 M conc; Range 41-60%; assay type: functional, Mus musculus; in short: as §1
Homo sapiens [13] = species on record: Homo sapiens; assay: Iin vitro NK cell cytolytic activity (K 562 target) using human PBML; Range 81-100%; assay type: functional
In short: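 PBML isolated from heparinized human blood by Ficoll-Hypaque density gradient centrifugation. For the NK assay (K562 targets), activity is scored relative to an IL 2 control.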

Mus musculus [14] = species on record: Mus musculus; assay: The compound was tested in vitro for phagocytotic activity against murine whole blood; No effect; assay type: functional
Mus musculus [15] = species on record: Mus musculus; assay: Peak or the range of peak activity relative to positive IL 2 control; Range 10e-12-10e-7; assay type: functional; in short: as §1
Mus musculus [16] = assay: Antimetastatic effect in lungs of C57BL/6 mice injected iv on day 0 with 250000 B16 melanoma cells and a dose of 25 mg/kg of compound in exp 1; assay type: functional, Lung
In short: (§2)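 Female C57BL/6 mice, 6–8 weeks old, given 2.5×10^5 B16F10 melanoma cells iv on day 0. Sacrifice on day 24; lungs fixed and surface tumour colonies counted. Mean ± SEM; n = 8 in exp 1, n = 4 in exp 2.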

Mus musculus [17] = species on record: Mus musculus; assay: The compound was tested in vitro for respiratory burst against murine whole blood; No effect; assay type: functional
Mus musculus [18] = assay: Antimetastatic effect in lungs of C57BL/6 mice injected iv on day 0 with 250000 B16 melanoma cells and a dose of 50 mg/kg of compound in exp 2; assay type: functional, Lung; in short: as §2
Homo sapiens [19] = species on record: Homo sapiens; assay: The compound was tested in vitro for respiratory burst against human PBML; No effect; assay type: functional
Mus musculus [20] = species on record: Mus musculus; assay: The compound was tested in vitro for T cell proliferation (PHA, ConA) against murine splenocytes; No effect; assay type: functional
Mus musculus [21] = species on record: Mus musculus; assay: The compound was tested in vitro for mixed lymphocyte reaction against murine splenocytes; No effect; assay type: functional
[22] = In vitro Natural Killer cell activity (Activation of murine splenocyte NK cells by its ability to lyze YAC-1 target cells in chromium release assay) relative to interleukin 2 at 10E-4 to […] conc; Range 101-120%; assay type: functional, Mus musculus; in short: as §1
Mus musculus [23] = species on record: Mus musculus; assay: The compound was tested in vitro for B cell proliferation (PWM, LPS) against murine splenocytes; No effect; assay type: functional
Mus musculus [24] = assay: Antimetastatic effect in lungs of C57BL/6 mice injected iv on day 0 with 250000 B16 melanoma cells and a dose of 25 mg/kg of compound in exp 2; assay type: functional, Lung; in short: as §2
Mus musculus [25] = assay: Antimetastatic effect in lungs of C57BL/6 mice injected iv on day 0 with 250000 B16 melanoma cells and a dose of 0 mg/kg of compound in exp 1; assay type: functional, Lung; in short: as §2
Mus musculus [26] = species on record: Mus musculus; assay: In vitro for cytotoxic T lymphocyte activity against murine splenocytes; Range 21-40% of IL 2; assay type: functional
Mus musculus [27] = assay: Antimetastatic effect in lungs of C57BL/6 mice injected iv on day 0 with 250000 B16 melanoma cells and a dose of 0 mg/kg of compound in exp 2; assay type: functional, Lung; in short: as §2
Homo sapiens [28] = species on record: Homo sapiens; assay: The compound was tested in vitro for phagocytotic activity against human PBML; No effect; assay type: functional
[29] = In vitro Natural Killer cell activity (Activation of murine splenocyte NK cells by its ability to lyze YAC-1 target cells in chromium release assay) relative to interleukin 2 at 10E-8 to 10E-12 M conc; Range 41-60%; assay type: functional, Mus musculus; in short: as §1
[30] = In vitro Natural Killer cell activity (Activation of murine splenocyte NK cells by its ability to lyze YAC-1 target cells in chromium release assay) relative to interleukin 2 at 10E-4 to 10E-12 M conc; Range 81-100%; assay type: functional, Mus musculus; in short: as §1
[31] = In vitro Natural Killer cell activity (Activation of murine splenocyte NK cells by its ability to lyze YAC-1 target cells in chromium release assay) relative to interleukin 2 at 10e-4; Range 101-120%

C[C@@H](N)C(=O)N[C@@H](CCC(N)=O)C(=O)NCCCCCCCCCCCCO
Stimulation [1]: 41%

CC1OC(OCCCCCCCCCCCCNC(=O)[C@H](CCC(N)=O)NC(=O)[C@@H](C)N)C(O)C(O)C1O (some centres not stated)
Stimulation [2]: 21%

CC[C@H](C)[C@H](N)C(=O)N1CCC[C@H]1C(=O)NCCCCCCO
Stimulation [3]: 21%

CC(=O)N[C@@H](CCC(N)=O)C(=O)NCCCCCCOC1OC(C)C(O)C(O)C1O (some centres not stated)
Stimulation [4]: 0%

CC1OC(OCCCCCCNC(=O)[C@@H](N)CCC(N)=O)C(O)C(O)C1O (some centres not stated)
Stimulation [5]: 21% | Concentration (Mus musculus [6]): 100 nM

C[C@@H](N)C(=O)N[C@@H](CCC(N)=O)C(=O)NCCCCCCCl
Stimulation [7]: 0%

O=C1CC[C@@H](C(=O)NCCCCCCO)N1
Concentration (Mus musculus [8]): 10 pM | Stimulation [9]: 61%

CC1OC(OCCCCCCn2cnc3c(N(C)C)ncnc32)C(O)C(O)C1O (configuration not stated)
Concentration (Mus musculus [10]): 10 pM | Stimulation [11]: 81%

CC1OC(OCCCCCCNC(=O)CNC(=O)[C@@H](C)N)C(O)C(O)C1O (some centres not stated)
Stimulation [4]: 0%

CC1OC(OCCCCCCNC(=O)[C@@H]2CCC(=O)N2)C(O)C(O)C1O (some centres not stated)
Stimulation [4]: 0%

CC1OC(OCCCCCCNC(=O)[C@H](CCC(=O)O)NC(=O)[C@H](C)N)C(O)C(O)C1O (some centres not stated)
Stimulation [12]: 41%

CC1OC(OCCCCCCNC(=O)[C@H](CCC(N)=O)NC(=O)CCN)C(O)C(O)C1O (some centres not stated)
Stimulation [7]: 0%

CC[C@@H](C)[C@H](N)C(=O)N1CCC[C@H]1C(=O)NCCCCCCOC1OC(C)C(O)C(O)C1O (some centres not stated)
Stimulation [4]: 0%

CC1OC(OCCCCCCNC(=O)CC[C@H](NC(=O)[C@H](CCC(N)=O)NC(=O)[C@@H](C)N)C(=O)NCCCCCCOC2OC(C)C(O)C(O)C2O)C(O)C(O)C1O (some centres not stated)
Stimulation [7]: 0%

CC1OC(OCCCCCCNC(=O)[C@H](CCC(N)=O)NC(=O)[C@@H](C)N)C(O)C(O)C1O (some centres not stated)
Activity (Homo sapiens [13]): 81% | Activity (Mus musculus [14]): inactive | Concentration (Mus musculus [15]): 10 pM | No. of lung colonies (Mus musculus [16]): 109 | Activity (Mus musculus [17]): inactive | No. of lung colonies (Mus musculus [18]): 60 | Activity (Homo sapiens [19]): inactive | Activity (Mus musculus [20]): inactive | Activity (Mus musculus [21]): inactive | Stimulation [22]: 101% | Activity (Mus musculus [23]): inactive | No. of lung colonies (Mus musculus [24]): 86 | No. of lung colonies (Mus musculus [25]): 142 | Activity (Mus musculus [26]): 21% | No. of lung colonies (Mus musculus [27]): 101 | Activity (Homo sapiens [28]): inactive

CC1OC(SCCCCCCNC(=O)[C@H](CCC(N)=O)NC(=O)[C@@H](C)N)C(O)C(O)C1O (some centres not stated)
Stimulation [29]: 41%

C[C@@H](N)C(=O)N[C@@H](CCC(N)=O)C(=O)NCCCCCCO
Stimulation [30]: 101%

C[C@@H](N)C(=O)N[C@@H](CCC(N)=O)C(=O)NCCCCCCN
Stimulation [31]: 101%

CC(C(=O)OCCCCCn1cnc2c(N(C)C)ncnc21)[C@H](C)CCCN=C(N)N (some centres not stated)
Stimulation [4]: 0%
